# Assays:
# DU-145 = assay: Cytotoxicity against human DU145 cells assessed as growth inhibition after 48 hrs by SRB assay; format: functional; settings: DU-145, 48 h
# Procedure, shortened: (§1)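 Run in the NCI 60 human tumour cell line panel. Cells exposed for 48 h, growth read by sulforhodamine B. Compounds were first screened at a single 10 µM dose, and those meeting preset threshold inhibition criteria went on to the 5-dose screen. GI50 is the molar concentration giving 50% growth inhibition.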
# OVCAR-3 = assay: Cytotoxicity against human OVCAR3 cells assessed as growth inhibition after 48 hrs by SRB assay; format: functional; settings: OVCAR-3, 48 h; procedure, shortened: as §1
# Ovis aries = species: Ovis aries; assay: Inhibition of sheep brain tubulin assembly at 100 uM by DAPI staining-based fluorescence assay
# Procedure, shortened: (§2)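 Tubulin from sheep brain, purified by two assembly–disassembly cycles, at about 2–3 mg/mL in 0.1 M MES, 0.5 mM MgCl2, 1 mM EGTA, 1 mM GTP, pH 6.6. Assembly followed by DAPI fluorescence at 37 °C. Single-point inhibition tested at 100 µM. IC50 is the concentration halving the assembly rate relative to no compound, mean of two experiments, with reference inhibitors run the same day.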
# [1] = Inhibition of sheep brain tubulin assembly by DAPI staining-based fluorescence assay; parameters: species or system Ovis aries; procedure, shortened: as §2
# NCI-H460 = assay: Cytotoxicity against human NCI-H460 cells assessed as growth inhibition after 48 hrs by SRB assay; format: functional; settings: NCI-H460, 48 h; procedure, shortened: as §1
# NCI/ADR-RES = assay: Cytotoxicity against human NCI/ADR-RES cells assessed as growth inhibition at 10 uM after 48 hrs by SRB assay; format: functional; settings: read-out: GI
# Procedure, shortened: (§3)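 Single-dose NCI 60-cell screen at 10 µM with 48 h exposure and sulforhodamine B read-out. Values are percentage growth per cell line. A summary ratio counts cell lines with 0–50% growth over all cell lines tested.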
# KM12 = assay: Cytotoxicity against human KM12 cells assessed as growth inhibition at 10 uM after 48 hrs by SRB assay; format: functional; settings: KM12, 48 h, read-out: GI; procedure, shortened: as §3
# SR = assay: Cytotoxicity against human SR cells assessed as growth inhibition at 10 uM after 48 hrs by SRB assay; format: functional; settings: read-out: GI; procedure, shortened: as §3
# K562 = assay: Cytotoxicity against human K562 cells assessed as growth inhibition at 10 uM after 48 hrs by SRB assay; format: functional; settings: K562, 48 h, read-out: GI; procedure, shortened: as §3
# NCI-H522 = assay: Cytotoxicity against human NCI-H522 cells assessed as growth inhibition at 10 uM after 48 hrs by SRB assay; format: functional; settings: NCI-H522, 48 h, read-out: GI; procedure, shortened: as §3
Structure (SMILES),GI50 (DU-145),GI50 (OVCAR-3),inhibition (Ovis aries),IC50 [1],GI50 (NCI-H460),inhibition of growth at 10 µM (NCI/ADR-RES),inhibition of growth at 10 µM (KM12),inhibition of growth at 10 µM (SR),inhibition of growth at 10 µM (K562),inhibition of growth at 10 µM (NCI-H522)
COc1ccc(C(=O)c2cc(OC)c(OC)c(OC)c2)cc1O [PHENSTATIN],34 nM,2 nM,99%,3430 nM,6 nM,–,–,–,–,–
COc1ccc(C(O)c2cc(F)c(F)c(OC)c2F)cc1O (stereo not drawn),–,–,49%,–,–,35%,26%,33%,41%,53%
COc1ccc(C(=O)c2cc(F)c(F)c(OC)c2F)c(O)c1O,–,–,93%,29200 nM,–,–,–,–,–,–

# — ChEMBL document CHEMBL2384929, “Synthesis and biological evaluation of fluoro analogues of antimitotic phenstatin” (Bioorg Med Chem, 2013)
